Seven compounds from ChEMBL document CHEMBL1158353, “N1-Alkylated 3,4-dihydropyrimidine-2(1H)-ones: Convenient one-pot selective synthesis and evaluation of their calcium channel blocking activity” (Eur J Med Chem, 2009) can be followed below.

The species entered for one assay is Sus scrofa. The experiment in a line: Inhibition of calcium channel in pig carotid artery assessed as relaxation of KCl-induced tissue contraction at 1 uM to 30 mM. Format: tissue-based. In outline:
(§1)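 Arterial strips equilibrated 90-120 min in PSS at 37 °C, pH 7.4, bubbled with 100% O₂, under ~2 g passive force (near L_0), and repeatedly contracted with 110 mM KCl (equimolar NaCl substitution) until force stabilized. Then precontracted with 110 mM KCl PSS to stable force; cumulative compound addition (1 μM to 30 mM), DMSO vehicle control. Force expressed as percent of initial maximal KCl response at each concentration.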

A short description of assay [1]: Inhibition of calcium channel in pig carotid artery assessed as relaxation of KCl-induced tissue contraction. Type of assay: tissue-based, Sus scrofa. An outline of the steps:
as §1

Turning to `CCCCCCCCCCN1C(=O)NC(c2ccccc2)C(C(=O)OCC)=C1C` (stereo not drawn), the inhibition (usually the change of the read-out against control, counted positive when it falls) in the assay listed under Sus scrofa was determined as 40%. The half-maximal inhibitory concentration (IC50) (commonly the concentration that inhibits the measured activity by half) in assay [1] was 100 µM.

Take `CCOC(=O)C1=C(C)N(CC)C(=O)NC1c1ccccc1` (stereo not drawn): in the assay listed under Sus scrofa, the inhibition was determined as 40%. In addition, the IC50 in assay [1] turned out to be 100 µM.

As to `CCCCN1C(=O)NC(c2ccccc2)C(C(=O)OCC)=C1C` (stereo not drawn), in the assay filed under Sus scrofa, the inhibition came out at 40%. Moreover, the IC50 in assay [1] was determined as 100 µM.

On to `CCCN1C(=O)NC(c2ccccc2)C(C(=O)OCC)=C1C` (stereo not drawn), for which the inhibition in the assay listed under Sus scrofa came out at 40%. Moreover, the 50% inhibitory concentration (IC50) in assay [1] is 100 µM.

`COC(=O)C1=C(C)NC(C)=C(C(=O)OC)C1c1ccccc1[N+](=O)[O-]` [NIFEDIPINE]: the concentration for half-maximal inhibition (IC50) in assay [1] was 10 µM.

With `C=CCN1C(=O)NC(c2ccccc2)C(C(=O)OCC)=C1C` (stereo not drawn), the inhibition in the assay filed under Sus scrofa is 40%. Further, the IC50 in assay [1] was determined as 100 µM.

`CCCCCN1C(=O)NC(c2ccccc2)C(C(=O)OCC)=C1C` (stereo not drawn): the inhibition in the assay filed under Sus scrofa is 40%. The half-inhibitory concentration (IC50) in assay [1] amounted to 100 µM.
